# MrgX1 allo act = positive allosteric modulators of MrgX1, primary screen, HEK293 cells, Fluo-4 calcium flux. Mas-related G-protein coupled receptor member X1 (Homo sapiens), Q96LB2. FDSS; active compounds read high. B-score at 10 µM. 310,000 tested, 0.63% active. AID 588675, 2011;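 active = plate-corrected calcium response at least 3 library SD above typical, normal starting fluorescence, not activating the receptor alone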;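 note: compound read alongside a low EC10 to EC30 dose of BAM8-22 agonist; peak minus trough fluorescence over baseline measured at the second addition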
# Target sequence (Q96LB2 whole entry, looked up): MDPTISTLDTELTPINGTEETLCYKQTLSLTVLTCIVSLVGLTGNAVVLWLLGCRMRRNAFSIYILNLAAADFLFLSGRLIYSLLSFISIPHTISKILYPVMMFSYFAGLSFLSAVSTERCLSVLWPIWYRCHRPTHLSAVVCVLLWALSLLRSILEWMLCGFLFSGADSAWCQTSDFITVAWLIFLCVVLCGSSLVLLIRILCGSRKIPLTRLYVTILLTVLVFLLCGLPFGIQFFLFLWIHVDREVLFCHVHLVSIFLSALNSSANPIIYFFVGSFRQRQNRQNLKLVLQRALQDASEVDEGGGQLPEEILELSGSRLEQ
# RGS4 inh = RGS4 inhibitors, primary screen, cell-based, HEK293 M3R inducible RGS4, calcium flux. Regulator of G-protein signaling 4 (Homo sapiens), P49798. Fluo-4 calcium flux; active compounds read high; triggered by carbachol at its EC20. B-score at 10 µM. 310,000 tested, 0.45% active;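 active = B-score, a plate-corrected calcium signal, over three deviations above library mean, with baseline fluorescence within five deviations of library mean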;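 note: RGS4 expression induced by doxycycline in cells with stable M3 receptor; B-score is computed from the integrated fluorescence ratio over baseline after carbachol; higher B-score means a larger calcium signal and so more RGS4 inhibition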
# Target sequence (P49798 whole entry, looked up): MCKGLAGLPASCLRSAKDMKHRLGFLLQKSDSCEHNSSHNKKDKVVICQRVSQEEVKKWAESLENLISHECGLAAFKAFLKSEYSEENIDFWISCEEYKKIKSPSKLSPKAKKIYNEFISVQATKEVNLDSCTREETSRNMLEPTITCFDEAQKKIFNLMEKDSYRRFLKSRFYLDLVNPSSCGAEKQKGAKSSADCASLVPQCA
# PHOSPHO1 block = PubChem AID 1565; Phosphoethanolamine/phosphocholine phosphatase (Homo sapiens), Q8TCT1; recombinant PHOSPHO1, absorbance phosphatase assay; inhibition, % at 13.3 µM; 290,000 tested, 1.1% active; in the data active = inhibition above about 60%
# MrgX1 antag = antagonists of human MrgX1 receptor, primary screen, HEK293 cells, Fluo-4 calcium flux. Mas-related G-protein coupled receptor member X1 (Homo sapiens), Q96LB2. BAM8-22 antagonism; active compounds read low. B-score at 10 µM. 310,000 tested, 1.3% active. AID 588676, 2011;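 active = calcium-response B-score plate-corrected more than 3 library SD below zero, starting fluorescence within 5 deviations, no agonist response on first addition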;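 note: peak minus trough fluorescence over baseline after final BAM8-22 challenge near maximal dose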
# RGS4 act = RGS4 potentiators or activators, primary screen, cell-based, HEK293 M3R inducible RGS4, calcium flux; B-score at 10 µM; carbachol calcium flux Fluo4; active compounds read low; 310,000 tested, 0.92% active;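 active = B-score of the integrated calcium signal more than 4 SD below the library mean, with starting fluorescence not abnormally high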;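 note: negative B-score means reduced calcium response which marks RGS4 activation or potentiation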
#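 test system = HEK293 cells with stable M3R and inducible RGS4 | schedule = recording 10 s baseline at 1 Hz, 100 s post-agonist | technique = Fluo4-AM (2 µM) calcium-flux fluorescence, kinetic read | measure = Agonist-evoked peak-minus-minimum fluorescence over baseline, integrated ratio, B score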
# MrgX1 agonist = agonists of human MrgX1 receptor, primary screen, HEK293 cells, Fluo-4 calcium flux; B-score at 10 µM; Fluo-4 calcium fluorescence, agonist mode; active compounds read high; AID 588627, 2011; 310,000 tested, 0.44% active; Mas-related G-protein coupled receptor member X1 (Homo sapiens), Q96LB2;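 active = calcium response B-score plate-corrected fluorescence ratio at least 3 library SD, with starting fluorescence B-score inside 5 SD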
#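 Material: HEK293 cells stably expressing human MrgX1 receptor | Quantity: 15,000 cells per well | Times: Cells plated overnight, dye loaded 0.5 h 37 °C, 0.5 h room temperature | Measured by: Kinetic Fluo-4 NW fluorescence of intracellular calcium | Control set: Positive and negative controls per plate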
# * = called active by the depositor; i = inactive; / = no result shown. Sampled rows, rich in hits. Any-hit rate of the full collection: about 4.5%.
SMILES,MrgX1 allo act,RGS4 inh,PHOSPHO1 block,MrgX1 antag,RGS4 act,MrgX1 agonist
CC(=O)OCCn1c2nc(=O)[nH]c(=O)c-2nc2cc(C)c(C)cc21,i,i,-31.5,i,-7.65*,i
CCOC(=O)c1c(NC(=O)CSc2nnc(Cc3ccccc3)o2)sc(C(C)=O)c1C,i,i,-19.9,i,i,i
COC(=O)[C@@H](NC(=O)c1ccc(OC2CCN(Cc3ccccn3)CC2)cc1)C(C)C,i,i,60.1*,i,i,i
CC(=O)Nc1cccc(NC(=S)Nc2cccc(Cl)c2C)c1,i,i,-1.3,i,i,i
Cn1c(-c2nonc2N)nc2ccccc21,i,i,29.1,i,i,i
O=C1CC[C@@H](C(=O)O)N1,i,/,/,i,/,i
COc1ccc(CCNC(=O)c2cc3c(=O)n4ccccc4nc3n(C3CCCCC3)c2=N)cc1,i,i,-25.6,i,-7.13*,i
O=C(O/N=C1/CCSc2ccccc21)c1ccccc1,8.88*,i,27.0,i,i,i
Cc1cccc(NC(=O)C2CC(=O)n3cnnc3S2)c1 (stereo not drawn),i,i,95.4*,i,i,i
Cc1ccc(N=C2C(=O)Nc3ccc(Br)cc32)cc1,i,i,-7.8,i,i,i
O=C1NN(c2ccccc2)C(=O)/C1=C/c1ccc(-c2ccc(C(=O)O)cc2)o1,i,i,-12.5,i,i,i
O=c1[nH]c(CSc2nnc(COc3ccccc3)n2-c2ccccc2)nc2ccccc12,i,i,60.7*,i,i,i
c1coc(Cn2c(SCc3nc4ccccc4[nH]3)nnc2-c2cnccn2)c1,i,i,90.1*,i,i,i
COc1ccc([N+](=O)[O-])cc1NCc1ccccc1C,i,i,60.5*,i,i,i
Cn1cccc1CC(=O)N/N=C/c1ccc([N+](=O)[O-])cc1,7.65*,i,28.5,i,i,i
Cc1cccc(N(C(=O)Nc2ccc(Cl)cc2)C2=NCC(C)S2)n1 (stereo not drawn),i,i,33.5,i,i,i
Cc1sc2ncn(CC(=O)NCc3ccco3)c(=O)c2c1-c1ccccc1,i,i,37.0,i,i,i
CN(C)c1ccc(/C=C(\C#N)C(=O)Nc2nc3c(s2)CCN(Cc2ccccc2)C3)cc1,i,i,21.9,i,i,49.6*
CC(C)c1[nH]nc2c1C(Cc1ccccc1)C(C#N)=C(N)O2 (stereo not drawn),i,i,10.5,i,-7.58*,i
CC(C)=CCc1c(O)cc2oc3c(CC=C(C)C)c(O)c(O)c(CC=C(C)C)c3c(=O)c2c1O,i,i,31.1,-5.64*,i,i
Cc1ccnc(NC(=O)CNC(=O)c2ccccc2Br)c1,i,i,27.4,i,i,i
Cc1nc2c3cc(Cl)ccc3n(CCN3CCCCC3)c2s1,11.4*,i,16.8,i,i,i
Cc1ccc(S(=O)(=O)N2CCC(=O)N(C(COCc3ccccc3)Cc3ccccc3)CC2)cc1 (stereo not drawn),i,i,-16.1,i,i,i
Cc1cc(C)cc(OCC(=O)N(Cc2ccccc2)C2CCS(=O)(=O)C2)c1 (stereo not drawn),i,i,12.1,i,i,i
COc1ccc(/C=C/C(=O)NC(=S)NNC(=O)Cc2cccs2)cc1,i,i,95.7*,i,i,i
SMILES,MrgX1 allo act,RGS4 inh,PHOSPHO1 block,MrgX1 antag,RGS4 act,MrgX1 agonist
O=C(NN1C(=O)c2ccccc2C1=O)c1ccc2c(c1)C(=O)N(CC1CCCO1)C2=O (stereo not drawn),i,i,17.7,i,i,i
COC(=O)CSc1nnc(C)c(=O)[nH]1,i,i,7.0,i,i,i
CN1CCN(c2ccc(NC(=O)C(C)(c3ccccc3)c3ccccc3)cc2)CC1,i,i,33.0,i,i,i
O=[N+]([O-])c1ccccc1/C=N/n1c(-c2cccnc2)n[nH]c1=S,i,i,7.1,i,i,i
C=CCN1C(=O)C2(NNc3ccccc3O2)c2ccccc21 (stereo not drawn),i,i,86.8*,i,i,i
Cn1ncc(Cl)c1C(=O)Nc1nc2ccc(Cl)cc2s1,i,i,10.8,i,i,i
Cc1occc1C(=O)N1CCCC(N2CCN(c3ccccc3F)CC2)C1 (stereo not drawn),i,i,28.7,i,i,i
CCOC(=O)COc1c(/C=N\O)cc(Cl)cc1OC,i,i,-15.8,i,i,i
O=C(NCCc1ccc(Cl)cc1)c1ccc(CS(=O)Cc2ccccc2Cl)o1 (stereo not drawn),i,i,26.1,i,-8.43*,i
O=c1c2ccccc2nc(/C=C/c2cc(Br)ccc2O)n1CCO,i,i,/,i,i,i
Cc1ccc(C)c(N(CC(=O)N2CCCCCC2)S(C)(=O)=O)c1,i,i,25.3,i,i,i
COc1ccc(OC)c(C(C)NC(=O)c2ccc(Br)cc2)c1 (stereo not drawn),i,i,8.8,i,i,i
CCOC(=O)N1CCN(S(=O)(=O)c2ccc(C(=O)N(CCCN(C)C)c3nc4cc(OC)ccc4s3)cc2)CC1,i,i,/,i,-7.57*,i
CN1CCN(C(=O)CCN2C(=O)/C(=C\c3ccc(Cl)cc3Cl)SC2=S)CC1,i,i,83.6*,i,i,i
CC(C)NC(=O)c1sc(=S)n2c1[nH]c(=O)c1ccc(C(=O)NCCc3ccc(Cl)cc3)cc12,i,i,-0.7,-5.9*,-8.22*,i
Cc1ccc(-c2n[nH]c(=S)n2/N=C/C=C/c2ccccc2[N+](=O)[O-])cc1,i,i,99.2*,i,i,i
O=Nc1ccc(NOC(=O)c2ccccc2)cc1,i,i,16.5,i,i,i
CCn1c(SCC(=O)NNC(=O)c2ccco2)nnc1-c1ccco1,i,i,16.2,i,i,i
COc1ccc(-c2oc(NC(=O)CSc3ncn[nH]3)c(C#N)c2-c2ccc(OC)cc2)cc1,i,i,71.2*,i,i,i

# Bioassay records (PubChem)
